Measurements taken from paper PMC5615838 (Toxicology Reports, 2016).

Tests used:
CYP1A2 = target: T1, CYP1A2 (Homo sapiens, UniProt P05177); experiment: CYP inhibition, LC–MS/MS assay in human liver microsomes; type: in vitro ADME; settings: pooled human liver microsomes, probe ethoxyresorufin
T1 sequence (P05177 1-516): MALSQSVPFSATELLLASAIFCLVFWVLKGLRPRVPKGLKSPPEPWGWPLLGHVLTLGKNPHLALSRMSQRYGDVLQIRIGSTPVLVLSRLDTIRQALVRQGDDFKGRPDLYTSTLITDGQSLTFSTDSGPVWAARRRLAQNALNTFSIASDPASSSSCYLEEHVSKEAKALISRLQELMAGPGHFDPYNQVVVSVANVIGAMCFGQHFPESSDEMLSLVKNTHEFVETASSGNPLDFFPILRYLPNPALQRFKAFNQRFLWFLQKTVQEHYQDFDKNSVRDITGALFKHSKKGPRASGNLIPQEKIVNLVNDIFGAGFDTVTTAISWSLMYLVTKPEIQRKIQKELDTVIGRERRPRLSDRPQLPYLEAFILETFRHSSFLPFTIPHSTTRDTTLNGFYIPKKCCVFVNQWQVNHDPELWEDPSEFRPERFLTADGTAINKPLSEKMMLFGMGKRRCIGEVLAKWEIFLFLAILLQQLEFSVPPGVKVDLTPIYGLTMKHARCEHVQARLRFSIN
Outline: (§1)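 Follow-up CYP panel in pooled human liver microsomes with CYP-specific probe substrates; CYP-specific metabolites quantified by LC-MS/MS. Test compound at 10 μM. Percent inhibition reported.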

[1] = system: S. typhimurium strains TA98, TA100, TA1535, TA1537 and E. coli strain WP2 uvrA; experiment: bacterial reverse mutation test; type: cell-based, Salmonella typhimurium, Escherichia coli; settings: 50–5000 μg/plate, plate incorporation and pre-incubation, ±S9
[2] = target: human bitter receptor hTAS2R8; settings: antagonist; cited from earlier work
CYP3A4 = CYP3A4 (Homo sapiens, UniProt P08684); experiment: CYP inhibition, LC–MS/MS assay in human liver microsomes; type: in vitro ADME; settings: pooled human liver microsomes, probe midazolam
CYP3A4, sequence (P08684 whole entry): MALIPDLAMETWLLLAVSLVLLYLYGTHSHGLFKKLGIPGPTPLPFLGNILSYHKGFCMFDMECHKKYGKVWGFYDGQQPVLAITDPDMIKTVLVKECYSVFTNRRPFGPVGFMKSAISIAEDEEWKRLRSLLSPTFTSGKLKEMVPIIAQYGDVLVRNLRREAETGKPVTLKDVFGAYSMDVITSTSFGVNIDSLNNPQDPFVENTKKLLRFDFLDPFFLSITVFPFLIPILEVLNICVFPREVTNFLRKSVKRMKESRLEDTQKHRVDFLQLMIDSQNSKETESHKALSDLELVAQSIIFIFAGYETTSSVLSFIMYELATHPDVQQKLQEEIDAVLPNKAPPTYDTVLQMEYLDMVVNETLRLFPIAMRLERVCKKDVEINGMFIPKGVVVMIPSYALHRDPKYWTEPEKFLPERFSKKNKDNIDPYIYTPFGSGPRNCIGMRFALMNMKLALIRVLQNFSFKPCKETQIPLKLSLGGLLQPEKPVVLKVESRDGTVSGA
Outline: as §1

[3] = JECFA SPET dietary exposure estimate; design: species or system human; settings: 28- and 90-day toxicology studies
hERG = hERG (Homo sapiens, UniProt Q12809); experiment: hERG electrophysiology; type: cell-based
hERG, sequence (Q12809 whole entry): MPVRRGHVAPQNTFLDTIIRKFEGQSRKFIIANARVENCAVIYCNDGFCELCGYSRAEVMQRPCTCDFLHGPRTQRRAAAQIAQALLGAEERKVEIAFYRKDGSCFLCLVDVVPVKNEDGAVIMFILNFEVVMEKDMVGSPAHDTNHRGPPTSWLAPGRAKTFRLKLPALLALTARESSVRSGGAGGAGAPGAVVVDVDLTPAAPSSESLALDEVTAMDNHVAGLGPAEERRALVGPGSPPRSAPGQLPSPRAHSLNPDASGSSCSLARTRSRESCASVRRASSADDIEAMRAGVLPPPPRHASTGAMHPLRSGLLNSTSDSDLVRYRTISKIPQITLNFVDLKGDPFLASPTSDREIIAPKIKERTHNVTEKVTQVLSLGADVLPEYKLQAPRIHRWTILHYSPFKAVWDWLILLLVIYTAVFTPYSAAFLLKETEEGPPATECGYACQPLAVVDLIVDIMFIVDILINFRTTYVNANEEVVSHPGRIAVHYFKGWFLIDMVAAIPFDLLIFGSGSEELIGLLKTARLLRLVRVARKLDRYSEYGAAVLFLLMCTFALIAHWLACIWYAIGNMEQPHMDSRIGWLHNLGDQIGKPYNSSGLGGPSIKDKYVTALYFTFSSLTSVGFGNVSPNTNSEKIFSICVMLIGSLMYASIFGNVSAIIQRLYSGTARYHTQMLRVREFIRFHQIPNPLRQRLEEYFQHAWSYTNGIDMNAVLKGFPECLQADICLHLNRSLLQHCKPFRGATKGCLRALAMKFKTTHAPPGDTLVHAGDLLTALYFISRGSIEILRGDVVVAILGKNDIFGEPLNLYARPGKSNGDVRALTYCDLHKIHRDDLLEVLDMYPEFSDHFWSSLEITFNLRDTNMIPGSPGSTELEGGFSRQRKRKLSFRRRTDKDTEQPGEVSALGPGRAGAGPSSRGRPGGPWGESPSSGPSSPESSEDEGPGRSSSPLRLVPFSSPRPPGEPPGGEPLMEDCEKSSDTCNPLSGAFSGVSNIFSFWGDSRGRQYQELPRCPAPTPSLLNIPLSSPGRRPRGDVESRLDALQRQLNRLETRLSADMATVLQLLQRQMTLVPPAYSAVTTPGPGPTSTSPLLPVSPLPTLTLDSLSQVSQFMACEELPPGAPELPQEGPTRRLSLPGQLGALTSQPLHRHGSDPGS

[4] = in vivo metabolism after single oral dose, plasma; design: species or system rat; settings: S7958 30 mg/kg bw oral
CYP2C9 [5] = target: T2, CYP2C9 (Homo sapiens, UniProt P11712); experiment: CYP inhibition, LC–MS/MS assay in human liver microsomes; type: in vitro ADME; settings: pooled human liver microsomes, probe tolbutamide
T2 sequence (P11712 whole entry): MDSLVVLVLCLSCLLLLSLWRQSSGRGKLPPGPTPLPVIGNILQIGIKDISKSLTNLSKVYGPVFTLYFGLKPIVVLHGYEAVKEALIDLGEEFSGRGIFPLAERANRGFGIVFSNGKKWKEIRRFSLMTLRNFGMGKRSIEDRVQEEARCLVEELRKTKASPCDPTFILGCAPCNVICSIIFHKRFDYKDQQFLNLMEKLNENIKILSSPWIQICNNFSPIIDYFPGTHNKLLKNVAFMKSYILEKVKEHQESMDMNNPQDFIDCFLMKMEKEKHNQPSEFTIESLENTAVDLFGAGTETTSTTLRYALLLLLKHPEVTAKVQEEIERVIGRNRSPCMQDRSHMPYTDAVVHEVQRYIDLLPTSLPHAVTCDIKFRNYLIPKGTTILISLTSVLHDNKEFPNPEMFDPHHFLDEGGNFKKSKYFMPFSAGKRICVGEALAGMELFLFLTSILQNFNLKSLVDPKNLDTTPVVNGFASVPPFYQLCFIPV
Outline: as §1

CYP2D6 = CYP2D6 (Homo sapiens, UniProt P10635); experiment: as above; type: in vitro ADME; settings: pooled human liver microsomes, probe bufuralol
CYP2D6, sequence (P10635 whole entry): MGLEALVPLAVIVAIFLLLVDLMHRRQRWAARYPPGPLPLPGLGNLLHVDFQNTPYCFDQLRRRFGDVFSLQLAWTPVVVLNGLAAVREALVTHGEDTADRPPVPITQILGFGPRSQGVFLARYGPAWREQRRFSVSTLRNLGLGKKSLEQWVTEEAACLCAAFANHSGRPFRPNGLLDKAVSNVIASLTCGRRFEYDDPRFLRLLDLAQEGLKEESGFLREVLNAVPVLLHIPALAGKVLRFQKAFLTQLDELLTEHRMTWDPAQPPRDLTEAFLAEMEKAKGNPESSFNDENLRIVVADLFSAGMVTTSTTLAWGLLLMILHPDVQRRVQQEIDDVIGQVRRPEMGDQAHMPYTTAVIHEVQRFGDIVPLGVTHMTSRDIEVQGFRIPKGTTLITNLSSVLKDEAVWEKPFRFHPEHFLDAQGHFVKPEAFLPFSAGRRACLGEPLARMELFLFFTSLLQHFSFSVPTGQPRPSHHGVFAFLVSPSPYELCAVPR
Outline: as §1

[6] = 28-day subacute toxicity study, diet; type: in vivo, rat; settings: 28 days
Outline: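 Diet admix given for 28 consecutive days to Crl:CD(SD) rats, 10/sex/group, at 10, 30 or 100 mg/kg bw/day. H&E-stained paraffin sections of tissues examined microscopically for all control and high-dose (100 mg/kg bw/day) animals.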

CYP2C9 [7] = target: T2, CYP2C9; type: in vitro ADME
Outline: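 Pooled human liver microsomes preincubated with test compound for 30 min, with and without an NADPH-generating system, then incubated with diclofenac as the CYP2C9 marker substrate. IC50 derived.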

[8] = proof of exposure in 28-day study, plasma concentrations; type: in vivo, rat; settings: for concentration at 29 day: Crl:CD(SD) (Sprague-Dawley), rat, plasma (peripheral blood), oral; for Hepatic Portal Vein Blood Mean Conc. / Hepatic Portal Vein Blood Mean Conc. Ratio: necropsy
Outline: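 In the 28-day dietary study (10, 30, 100 mg/kg bw/day), plasma test compound measured in peripheral blood taken at 06:00 h GMT on Day 29. Hepatic portal vein blood was sampled from the same animals at necropsy.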

CYP2C19 = CYP2C19 (Homo sapiens, UniProt P33261); experiment: CYP inhibition, LC–MS/MS assay in human liver microsomes; type: in vitro ADME; settings: pooled human liver microsomes, probe S-mephenytoin
CYP2C19, sequence (P33261 whole entry): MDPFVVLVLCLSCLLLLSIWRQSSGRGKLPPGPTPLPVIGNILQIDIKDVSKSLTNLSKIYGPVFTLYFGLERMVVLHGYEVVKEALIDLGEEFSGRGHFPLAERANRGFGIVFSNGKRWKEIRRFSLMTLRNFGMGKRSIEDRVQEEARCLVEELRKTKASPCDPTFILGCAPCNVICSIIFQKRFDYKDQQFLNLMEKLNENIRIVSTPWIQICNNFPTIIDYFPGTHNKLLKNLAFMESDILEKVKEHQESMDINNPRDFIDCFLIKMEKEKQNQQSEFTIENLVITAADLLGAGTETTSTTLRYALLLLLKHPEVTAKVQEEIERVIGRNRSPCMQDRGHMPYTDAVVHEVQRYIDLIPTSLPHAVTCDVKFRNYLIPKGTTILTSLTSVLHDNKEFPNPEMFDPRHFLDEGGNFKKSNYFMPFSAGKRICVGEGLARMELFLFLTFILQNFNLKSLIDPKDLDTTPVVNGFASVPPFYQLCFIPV
Outline: as §1

[9] = system: GPCRs, ion channels, nuclear receptors, transporters; experiment: lead profiling receptor screen; type: binding; settings: 10 μM

SMILES: Cc1noc(C)c1Cn1cc(N2C(=O)N(Cc3cccc(O)c3)C(C)(C)C2=O)cn1 [S7958, 3-(1-((3,5-dimethylisoxazol-4-yl)methyl)-1H-pyrazol-4-yl)-1-(3-hydroxybenzyl)-5,5-dimethylimidazolidine-2,4-dione]
- inhibition at 10 µM (CYP1A2): 16%
- Reverse mutation (in vitro), Result [1]: Negative
- IC50 [2]: 0.073 µM
- inhibition at 10 µM (CYP3A4): 12%
- NOAEL of 100 mg/kg bw/day as multiple of estimated dietary exposure [3]: 1500 times
- inhibition at 10 µM (hERG): < 10%
- maximum concentration in plasma [4]: 5.2 ± 7.1 ng/mL
- inhibition at 10 µM (CYP2C9 [5]): 62%
- inhibition at 10 µM (CYP2D6): 17%
- NOAEL ([6]; 10, 30, 100 mg/kg bw/day food ad-mix, both sexes): 100 mg/kg bw/day
- Findings ([6]; up to 100 mg/kg bw/day): No test-article related findings
- IC50 (CYP2C9 [7]): 8.8 µM
- time- or metabolism-dependent inhibition (CYP2C9 [7]; 30 min preincubation ±NADPH): no evidence of either time- or metabolism-dependent inhibition
- Peripheral Blood Mean Conc. Ratio ([8]; Day 29, 10 mg/kg bw/day, F): 1
- Peripheral Blood Mean Conc. Ratio ([8]; Day 29, 10 mg/kg bw/day, M): 1
- Peripheral Blood Mean Conc. Ratio ([8]; Day 29, 30 mg/kg bw/day, F): 3.6
- Peripheral Blood Mean Conc. Ratio ([8]; Day 29, 30 mg/kg bw/day, M): 4.1
- Peripheral Blood Mean Conc. Ratio ([8]; Day 29, 100 mg/kg bw/day, F): 7.4
- Peripheral Blood Mean Conc. Ratio ([8]; Day 29, 100 mg/kg bw/day, M): 41.5
- concentration at 29 day ([8]; female, 10 mg/kg bw/day): 18.4 ng/mL
- concentration at 29 day ([8]; female, 30 mg/kg bw/day): 66.7 ng/mL
- concentration at 29 day ([8]; female, 100 mg/kg bw/day): 136 ng/mL
- concentration at 29 day ([8]; male, 10 mg/kg bw/day): 0.441 ng/mL
- concentration at 29 day ([8]; male, 30 mg/kg bw/day): 1.79 ng/mL
- concentration at 29 day ([8]; male, 100 mg/kg bw/day): 18.3 ng/mL
- Hepatic Portal Vein Blood Mean Conc. ([8]; 10 mg/kg bw/day, F): 19.4 ng/mL
- Hepatic Portal Vein Blood Mean Conc. Ratio ([8]; 10 mg/kg bw/day, F): 1
- Hepatic Portal Vein Blood Mean Conc. ([8]; 10 mg/kg bw/day, M): 24.4 ng/mL
- Hepatic Portal Vein Blood Mean Conc. Ratio ([8]; 10 mg/kg bw/day, M): 1
- Hepatic Portal Vein Blood Mean Conc. ([8]; 30 mg/kg bw/day, F): 85.0 ng/mL
- Hepatic Portal Vein Blood Mean Conc. Ratio ([8]; 30 mg/kg bw/day, F): 4.4
- Hepatic Portal Vein Blood Mean Conc. ([8]; 30 mg/kg bw/day, M): 68.2 ng/mL
- Hepatic Portal Vein Blood Mean Conc. Ratio ([8]; 30 mg/kg bw/day, M): 2.8
- Hepatic Portal Vein Blood Mean Conc. ([8]; 100 mg/kg bw/day, F): 334 ng/mL
- Hepatic Portal Vein Blood Mean Conc. Ratio ([8]; 100 mg/kg bw/day, F): 17.2
- Hepatic Portal Vein Blood Mean Conc. ([8]; 100 mg/kg bw/day, M): 345 ng/mL
- Hepatic Portal Vein Blood Mean Conc. Ratio ([8]; 100 mg/kg bw/day, M): 14.1
- inhibition at 10 µM (CYP2C19): 17%
- significant responses (≥50% inhibition or stimulation) [9]: No significant responses
